Source: ChEMBL document CHEMBL1125740, “Heterocyclic quinones. 17. A new in vivo active antineoplastic drug: 6,7-bis(1-aziridinyl)-4-[[3-(N,N-dimethylamino)propyl]amino]-5,8- quinazolinedione” (J Med Chem, 1991)
“And” between values parts separate entries of the source, which are not always exact repeats. Equal values may be shown once.

Legend:
B16 [1] = experiment: Compound was evaluated in vivo for antitumor activity against B16 melanoma after injecting the compound intravenously for percent T/C (value in parentheses indicates the day of evaluation); type: functional, Mus musculus
Outline: (§1)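 30-60 mg tumor fragments implanted sc by trocar on day 0 into C57Bl/6-derived hosts (B16) or C3H/He-derived hosts (16/C). Drug given iv on days 6, 9 and 13 (B16) or 6, 9 and 12 (16/C), 10 mice per group. Tumors measured by caliper. T/C % taken from median tumor burden of treated vs control groups on day 15 (B16) or day 14 (16/C). Body weight change per mouse recorded at nadir.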

B16 [2] = experiment: Compound was evaluated in vivo for antitumor activity against B16 melanoma 2 after injecting the compound intravenously for total dose.; type: functional, Mus musculus
B16 [3] = experiment: Compound was evaluated in vivo for antitumor activity against B16 melanoma 2 after injecting the compound intravenously for toxicity related death.; type: functional, Mus musculus
B16 [4] = experiment: Compound was evaluated in vivo for antitumor activity against B16 melanoma 2 after injecting the compound intravenously median tumor burden; type: functional, Mus musculus
B16 [5] = experiment: Compound was evaluated in vivo for antitumor activity against B16 melanoma 1 after injecting the compound intravenously for toxicity related death.; type: functional, Mus musculus
B16 [6] = experiment: Compound was evaluated in vivo for antitumor activity against B16 melanoma 1 after injecting the compound intravenously for median tumor burden; type: functional, Mus musculus
[7] = Compound was evaluated in vivo for antitumor activity against Glasgow osteogenic sarcoma after injecting the compound intravenously for median tumor burden; type: functional, Mus musculus
Outline: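 Glasgow osteogenic sarcoma in C57Bl/6-derived hosts: 30-60 mg fragments implanted sc by trocar on day 0. Drug given iv on days 3, 6 and 9, 7 mice per group. Tumors measured by caliper. Median tumor burden recorded on day 10. Body weight change per mouse recorded at nadir. Toxicity-related deaths counted.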

L1210 [8] = experiment: Compound was evaluated in vivo for antitumor activity after intraperitoneal administration against L1210(935) for total dose at an optimal dose of 0.4 mg/kg/injection at 1-4 day schedule.; type: functional, Mus musculus
Outline: (§2)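 L1210 leukemia, maintained in DBA/2 mice, was given ip as 10⁵ cells on day 0 to F1 hybrid or strain-of-origin mice over 18 g, in groups of 8. Dosing was ip from day 1, and mortality was checked daily. Median day of death counts dying mice only. %ILS = 100×(treated − control median day of death)/control median. Tumor-free survivors were counted on day 60. Weight change is g/mouse at nadir.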

L1210 [9] = experiment: Compound was evaluated in vivo for antitumor activity after intraperitoneal administration against L1210(935) for total dose at an optimal dose of 0.5 mg/kg/injection at 1 day schedule.; type: functional, Mus musculus; outline: as §2
L1210 [10] = experiment: Compound was evaluated in vivo for antitumor activity after intraperitoneal administration against L1210(935)for change in body weight at an optimal dose of 0.2 mg/kg/injection at 1-4 day schedule.; type: functional, Mus musculus; outline: as §2
L1210 [11] = experiment: Compound was evaluated in vivo for antitumor activity after intraperitoneal administration against L1210(935)for change in body weight at an optimal dose of 0.4 mg/kg/injection at 1-4 day schedule.; type: functional, Mus musculus; outline: as §2
L1210 [12] = experiment: Compound was evaluated in vivo for antitumor activity after intraperitoneal administration against L1210(935)for change in body weight at an optimal dose of 0.5 mg/kg/injection at 1 day schedule.; type: functional, Mus musculus; outline: as §2
L1210 [13] = experiment: Compound was evaluated in vivo for antitumor activity after intraperitoneal administration against L1210(935) for median day of death at an optimal dose of 1 mg/kg/injection at 1 day schedule.; type: functional, Mus musculus; outline: as §2
L1210 [14] = experiment: Compound was evaluated in vivo for antitumor activity after intraperitoneal administration against L1210(935) for mortality range at an optimal dose of 0.1 mg/kg/injection at 1-4 day schedule.; type: functional, Mus musculus; outline: as §2
L1210 [15] = experiment: Compound was evaluated in vivo for antitumor activity after intraperitoneal administration against L1210(935) for tumor free survivors at an optimal dose of 0.125 mg/kg/injection at 1,4,7,11 day schedule.; type: functional, Mus musculus; outline: as §2
[16] = Compound was evaluated in vivo for antitumor activity against Lewis Lung cercinoma after injecting the compound intravenously for change in body weight.; type: functional, Mus musculus
Outline: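 Lewis lung carcinoma: 10^6 cells implanted im into C57Bl/6-derived hosts. Drug given iv on days 5, 9 and 13, 10 mice per group. Median tumor burden and weight nadir recorded. Survivors were killed on day 19, and their lungs were fixed in Fekete solution so that macroscopic metastases could be counted.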

P388 [17] = experiment: Compound was evaluated in vivo for antitumor activity after intraperitoneal administration against P388/L-PAM(14) for median day of death at an optimal dose of 0.5 mg/kg/injection at one day schedule.; type: functional, Mus musculus
P388 [18] = experiment: Compound was evaluated in vivo for antitumor activity after intraperitoneal administration against P388/L-PAM(14) for mortality range at an optimal dose of 0.25 mg/kg/injection at 1,4,7,11 day schedule.; type: functional, Mus musculus
P388 [19] = experiment: Compound was evaluated in vivo for antitumor activity after intraperitoneal administration against P388/L-PAM(14) for tumor free survivors at an optimal dose of 1 mg/kg/injection; type: functional, Mus musculus
P388 [20] = experiment: Compound was evaluated in vivo for antitumor activity after intraperitoneal administration against P388/L-PAM(14) for total dose at an optimal dose of 0.25 mg/kg/injection at 1,4,7,11 day schedule.; type: functional, Mus musculus
P388 [21] = experiment: Compound was evaluated in vivo for antitumor activity after intraperitoneal administration against P388 (1303) for tumor free survivors at an optimal dose of 0.75 mg/kg/injection on day 60; type: functional, Mus musculus
P388 [22] = experiment: Compound was evaluated in vivo for antitumor activity after intraperitoneal administration against P388/L-PAM(14) for change in body weight at an optimal dose of 0.5 mg/kg/injection at 1,4,7,11 day schedule.; type: functional, Mus musculus
P388 [23] = experiment: Compound was evaluated in vivo for antitumor activity after intraperitoneal administration against P388/L-PAM(14) for % increase in life span at an optimal dose of 0.2 mg/kg/injection at 1,2,3,4 day schedule.; type: functional; settings: Mus musculus, P388, ip
P388 [24] = experiment: Compound was evaluated in vivo for antitumor activity after intraperitoneal administration against P388/L-PAM(14) for % increase in life span at an optimal dose of 0.5 mg/kg/injection at 1,4,7,11 day schedule.; type: functional; settings: Mus musculus, P388, ip
P388 [25] = experiment: Compound was evaluated in vivo for antitumor activity after intraperitoneal administration against P388 (1313) for change in body weight at an optimal dose of 0.2 mg/kg/injection; type: functional, Mus musculus
[26] = Compound was evaluated in vivo for antitumor activity against colon adenocarcinoma 38 after injecting the compound intravenously for total dose.; type: functional, Mus musculus
[27] = Compound was evaluated in vivo for antitumor activity against colon adenocarcinoma 38 after injecting the compound intravenously for toxicity related death.; type: functional, Mus musculus
[28] = Compound was evaluated in vivo for antitumor activity against mammary adenocarcinoma 16/C after injecting the compound intravenously for change in body weight.; type: functional, Mus musculus; outline: as §1
[29] = Compound was evaluated in vivo for antitumor activity against mammary adenocarcinoma 16/C after injecting the compound intravenously for percent T/C; type: functional, Mus musculus; outline: as §1
[30] = Compound was evaluated in vivo for antitumor activity against mammary adenocarcinoma 16/C after injecting the compound intravenously for total dose.; type: functional, Mus musculus; outline: as §1
P388 [31] = experiment: Compound was evaluated in vivo for antitumor activity after intraperitoneal administration against P388 (1313) for change in body weight at an optimal dose of 0.25 mg/kg/injection; type: functional, Mus musculus
P388 [32] = experiment: Compound was evaluated in vivo for antitumor activity after intraperitoneal administration against P388 (1313) for mortality range at an optimal dose of 0.4 mg/kg/injection; type: functional, Mus musculus

In the case of `CN(C)CCCNc1ncnc2c1C(=O)C(N1CC1)=C(N1CC1)C2=O`, the T/C (B16 [1]) is reported as 41% and 78%, the Total dose (B16 [2]) is reported as 1.8 mg/kg and the Toxicity (B16 [3]) is reported as 0. For the same compound, the Tumor burden (B16 [4]) was 27 mg, the Toxicity (B16 [5]) was 0 and the Tumor burden (B16 [6]) was 27.8. It also gave a Tumor burden [7] of 40 mg, a Total dose (L1210 [8]) of 1.6 mg/kg and a Total dose (L1210 [9]) of 0.5 mg/kg. For the same compound, the “Change in body weight” value (L1210 [10]) was 0.4 g mouse-1, the “Change in body weight” value (L1210 [11]) was 0.3 g mouse-1 and the “Change in body weight” value (L1210 [12]) was 0.3 g mouse-1. For the same compound, the “Median day of death” value (L1210 [13]) was 14, the Mortality (L1210 [14]) was 14 days and the Survivors (L1210 [15]) was 0. For the same compound, the “Change in body weight” value [16] was 0.6 g mouse-1 and 1.1 g mouse-1, the “Median day of death” value (P388 [17]) was 18 and the Mortality (P388 [18]) was 20 days. The Survivors (P388 [19]) was 0, the Total dose (P388 [20]) was 1 mg/kg and the Survivors (P388 [21]) was 0. For the same compound, the “Change in body weight” value (P388 [22]) was 0.7 g mouse-1, the ILS at 0.2 mg/kg (P388 [23]) was 36% and the ILS at 0.5 mg/kg (P388 [24]) was 61%. The “Change in body weight” value (P388 [25]) was 1.3 g mouse-1, the Total dose [26] was 0.5 mg/kg and the Toxicity [27] was 0. The “Change in body weight” value [28] was 0.5 g mouse-1 and 1 g mouse-1, the T/C [29] was 48% and 68% and the Total dose [30] was 1.2 mg/kg and 0.6 mg/kg. For the same compound, the “Change in body weight” value (P388 [31]) was 2.4 g mouse-1 and the Mortality (P388 [32]) was 39 days.
